In this assay the target is T1, Polyunsaturated fatty acid 5-lipoxygenase (Rattus norvegicus, UniProt P12527).
T1 sequence (P12527 whole entry): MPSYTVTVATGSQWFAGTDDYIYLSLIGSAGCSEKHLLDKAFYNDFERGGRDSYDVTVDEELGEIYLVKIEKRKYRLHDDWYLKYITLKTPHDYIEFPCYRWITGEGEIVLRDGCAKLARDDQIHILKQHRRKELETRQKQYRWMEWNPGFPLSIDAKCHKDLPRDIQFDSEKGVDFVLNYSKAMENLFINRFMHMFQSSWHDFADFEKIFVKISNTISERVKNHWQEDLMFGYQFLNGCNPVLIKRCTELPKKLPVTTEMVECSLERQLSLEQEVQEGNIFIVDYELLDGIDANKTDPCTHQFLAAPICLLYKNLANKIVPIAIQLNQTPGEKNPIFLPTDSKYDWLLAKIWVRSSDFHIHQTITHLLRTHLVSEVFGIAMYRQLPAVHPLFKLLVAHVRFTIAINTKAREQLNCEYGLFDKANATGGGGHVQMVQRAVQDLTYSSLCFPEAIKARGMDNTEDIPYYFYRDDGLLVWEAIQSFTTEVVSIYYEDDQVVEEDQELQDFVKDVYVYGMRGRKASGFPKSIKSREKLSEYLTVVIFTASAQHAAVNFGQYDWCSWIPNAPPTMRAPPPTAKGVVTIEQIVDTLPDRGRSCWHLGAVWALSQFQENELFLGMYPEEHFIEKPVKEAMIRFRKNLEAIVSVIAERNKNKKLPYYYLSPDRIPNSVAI
The experiment in a line: Inhibition of 5-lipoxygenase in Wistar rat peritoneal leukocytes. The procedure, abridged: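 Leukocytes (~85% PMNs) were elicited in male Wistar rats (200-300 g) with ip 6% oyster glycogen and harvested 16-20 h later. Cells at 2.5 × 10^6/mL in complete HBSS were tested in triplicate, preincubated with the sample (in DMSO, or CHCl3 evaporated) for 10 min at 37 °C, then given A23187 for 10 min. Supernatant LTB4 was measured by RIA (3H-LTB4 tracer, rabbit antiserum, 18 h, 4 °C).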

A value given as a limit tells only on which side of the number the result lay.

`C=C1CCCC(C)C(=O)C(=O)[C@@H]2[C@@H]1CC2(C)C` (stereo partly specified) [buddledin B] had an IC50 of over 200 µM.

As usually defined, the IC50 is the point on the concentration scale where inhibition reaches its midpoint.

The values above are taken from BindingDB's records for doi:10.1021/np990092+ (Peking Union Medical College, 1999).
